In brackets after ≈: the same amount, converted by molar mass.
Columns and labels:
Format in all cases: functional
[1] = system: Bacillus subtilis; test: Antibacterial activity against Bacillus subtilis ATCC 6633 after 24 hrs by serial dilution method; conditions: ATCC 6633, 24 h
Method in brief: (§1)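 Broth microdilution in Mueller–Hinton broth, run only for compounds giving zones >14 mm in the disk test. DMF stocks were diluted twofold from 500 to 3.125, and about 10⁶ CFU/mL bacteria were added per well. Sealed plates were kept at 37 °C for 24 h in a humid chamber. MIC was taken as the lowest concentration without visible turbidity.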

[2] = system: Bacillus thuringiensis; test: Antibacterial activity against Bacillus thuringiensis ATCC 6051 after 24 hrs by serial dilution method; conditions: ATCC 6051, 24 h; method in brief: as §1
[3] = system: Escherichia coli; test: Antibacterial activity against Escherichia coli ATCC 14169 after 24 hrs by serial dilution method; conditions: ATCC 14169, 24 h; method in brief: as §1
[4] = system: Pseudomonas aeruginosa; test: Antibacterial activity against Pseudomonas aeruginosa ATCC 27853 after 24 hrs by serial dilution method; conditions: ATCC 27853, 24 h; method in brief: as §1
[5] = system: Fusarium oxysporum; test: Antifungal activity against Fusarium oxysporum ATCC 16417 after 48 hrs by serial dilution method; conditions: ATCC 16417, 48 h
Method in brief: (§2)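 MICs were measured by microdilution in Sabouraud liquid medium, for compounds with disk zones >14 mm. DMF stocks were serially diluted twofold across 500–3.125. Sealed plates were incubated at 37 °C for 48 h in a humid chamber. The lowest concentration with no visible turbidity was recorded as the MIC.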

[6] = system: Botrytis fabae; test: Antifungal activity against Botrytis fabae ATCC 14862 after 48 hrs by serial dilution method; conditions: ATCC 14862, 48 h; method in brief: as §2
[7] = system: Bacillus subtilis; test: Antibacterial activity against Bacillus subtilis ATCC 6633 at 1 mg/ml after 24 hrs by agar-diffusion method; conditions: ATCC 6633, 24 h, read-out: IZ
Method in brief: (§3)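 Agar disk diffusion on nutrient agar seeded with about 10⁶ CFU/mL of the test bacterium. Filter-paper disks were impregnated with compound in DMF at 1 mg/mL, two disks per plate, in triplicate. DMF alone served as control. Plates were incubated at 37 °C for 24 h, and the mean inhibition-zone diameter was recorded in mm.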

[8] = system: Bacillus thuringiensis; test: Antibacterial activity against Bacillus thuringiensis ATCC 6051 at 1 mg/ml after 24 hrs by agar-diffusion method; conditions: ATCC 6051, 24 h, read-out: IZ; method in brief: as §3
[9] = system: Escherichia coli; test: Antibacterial activity against Escherichia coli ATCC 14169 at 1 mg/ml after 24 hrs by agar-diffusion method; conditions: ATCC 14169, 24 h, read-out: IZ; method in brief: as §3
[10] = system: Pseudomonas aeruginosa; test: Antibacterial activity against Pseudomonas aeruginosa ATCC 27853 at 1 mg/ml after 24 hrs by agar-diffusion method; conditions: ATCC 27853, 24 h, read-out: IZ; method in brief: as §3
[11] = system: Fusarium oxysporum; test: Antifungal activity against Fusarium oxysporum ATCC 16417 at 1 mg/ml after 48 hrs by agar-diffusion method; conditions: ATCC 16417, 48 h, read-out: IZ
Method in brief: (§4)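 Fungi were seeded at 10⁴ CFU/mL onto nutrient agar plates. Filter-paper disks carried compound dissolved in DMF at 1 mg/mL, two disks per plate, in triplicate, with a DMF-only control. After 48 h incubation at 37 °C, the average diameter of the growth-inhibition zone was read in mm.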

[12] = system: Botrytis fabae; test: Antifungal activity against Botrytis fabae ATCC 14862 at 1 mg/ml after 48 hrs by agar-diffusion method; conditions: ATCC 14862, 48 h, read-out: IZ; method in brief: as §4

Row | SMILES | MIC [1] [µg/mL] | MIC [2] [µg/mL] | MIC [3] [µg/mL] | MIC [4] [µg/mL] | MIC [5] [µg/mL] | MIC [6] [µg/mL] | zone of inhibition at 1000 µg/mL [7] [mm] | zone of inhibition at 1000 µg/mL [8] [mm] | zone of inhibition at 1000 µg/mL [9] [mm] | zone of inhibition at 1000 µg/mL [10] [mm] | zone of inhibition at 1000 µg/mL [11] [mm] | zone of inhibition at 1000 µg/mL [12] [mm]
1 | CC(=O)c1cc(-c2c(C)[nH]n(-c3ccccc3)c2=O)oc1C | 3.12 (≈ 10.5 µM) | 6.25 (≈ 21.1 µM) | 100 (≈ 337 µM) | 50 (≈ 169 µM) | 50 (≈ 169 µM) | 25 (≈ 84.4 µM) | 42 | 37 | 15 | 18 | 20 | 26
2 | Cc1[nH]n(-c2ccccc2)c(=O)c1C1=Nc2ccccc2OC1 | 50 (≈ 164 µM) | 50 (≈ 164 µM) | 50 (≈ 164 µM) | 100 (≈ 328 µM) | 100 (≈ 328 µM) | 100 (≈ 328 µM) | 20 | 19 | 19 | 15 | 15 | 15
3 | Cc1[nH]n(-c2ccccc2)c(=O)c1C(=O)CN1CCOCC1 | 12.5 (≈ 41.5 µM) | 6.25 (≈ 20.7 µM) | 100 (≈ 332 µM) | 50 (≈ 166 µM) | 50 (≈ 166 µM) | 50 (≈ 166 µM) | 32 | 38 | 16 | 20 | 19 | 19
4 | Cc1[nH]n(-c2ccccc2)c(=O)c1C1=Nc2ccccc2NC1 | 50 (≈ 164 µM) | 100 (≈ 329 µM) | 100 (≈ 329 µM) | 50 (≈ 164 µM) | 100 (≈ 329 µM) | 50 (≈ 164 µM) | 19 | 15 | 15 | 19 | 15 | 20
5 | Cc1[nH]n(-c2ccccc2)c(=O)c1C1=Nc2ccccc2SC1 | 100 (≈ 311 µM) | 100 (≈ 311 µM) | 100 (≈ 311 µM) | 100 (≈ 311 µM) | 100 (≈ 311 µM) | 50 (≈ 156 µM) | 15 | 15 | 15 | 16 | 15 | 19
6 | CC(=O)OCC1=C(C(=O)O)N2C(=O)[C@@H](NC(=O)Cc3cccs3)[C@H]2SC1 [CEPHALOTHIN] | 6.25 (≈ 15.8 µM) | 6.25 (≈ 15.8 µM) | 6.25 (≈ 15.8 µM) | 6.25 (≈ 15.8 µM) |  |  | 36 | 37 | 38 | 37 |  | 
7 | O=C(N[C@H](CO)[C@H](O)c1ccc([N+](=O)[O-])cc1)C(Cl)Cl [CHLORAMPHENICOL] | 3.12 (≈ 9.67 µM) | 3.12 (≈ 9.67 µM) | 6.25 (≈ 19.3 µM) | 6.25 (≈ 19.3 µM) |  |  | 42 | 44 | 37 | 38 |  | 
8 | C[C@@H]1C[C@@H]([C@H](O)CC2CC(=O)NC(=O)C2)C(=O)[C@@H](C)C1 [CYCLOHEXIMIDE] |  |  |  |  | 3.12 (≈ 11.1 µM) | 3.12 (≈ 11.1 µM) |  |  |  |  | 43 | 42

Reference: ChEMBL document CHEMBL1781920, “Synthesis and antimicrobial activity of some new 4-hetarylpyrazole and furo[2,3-c]pyrazole derivatives” (2011)
